Bioassay records as filed in PubChem BioAssay.
Compounds with a hit are over-represented: about 1.4% of the library has one in this group of screens.
Tb MetRS inh: blocks T. brucei methionyl-tRNA synthetase activity | inhibition, % at 11.9 µM | AID 624268 | 360,000 compounds, 0.4% hits | purified T. brucei MetRS, ATP depletion, Kinase-Glo luminescence;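 active = inhibition above a per-plate cutoff of the control wells' mean inhibition plus 3 SD, cut at about 5.5% in these data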;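 note: 0% = DMSO wells median and 100% = median of wells with control inhibitor compound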
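Dosing: 11.9 µM compound single dose, 0.9% DMSO; Assay system: purified T. brucei MetRS enzyme; Measured by: Kinase-Glo luciferase luminescence reporting remaining unconsumed ATP; Schedule: 15 min plus 2 h at 25 °C.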
IDE cell inh: inhibitors of human insulin-degrading enzyme in cells; P14735; HEK cells, FAbetaB cleavage, fluorescence polarization; inhibition, % at 5.59 µM; 320,000 compounds, 0.41% hits; AID 434962;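 active = percent inhibition above the average of all tested compounds plus 3 SD, set per screening campaign, cut at about 16% in these data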;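 note: IDE supplied by intact live HEK cells; FP after avidin binding of uncleaved biotin substrate so inhibition keeps polarization high; 0% = DMSO wells and 100% = 60 µM reference IDE inhibitor Ii1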
CR mimetic SO: lowers age-related superoxide in aged yeast cells; S. cerevisiae aged cells, superoxide DHE fluorescence; stronger effect = lower value; superoxide response (% of plate mean), % at 10 µM; 330,000 compounds, 0.18% hits; AID 2690;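 active = superoxide response under a set limit, about three screen SD below normal, cut at about 65% in these data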;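 note: yeast aged for seven days with compound at 30 °C before DHE staining; 100% = average MFI of all compound-treated wells on the plate with controls excluded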
HDAC3 inhib: blocks human histone deacetylase 3; O15379; recombinant HDAC3, fluorogenic peptide/trypsin coupled, fluorescence; inhibition, % at 8.3 µM; 320,000 compounds, 0.15% hits; in the data active = inhibition above about 26%, passing the limit was not always enough
Target sequence (O15379 whole entry, looked up): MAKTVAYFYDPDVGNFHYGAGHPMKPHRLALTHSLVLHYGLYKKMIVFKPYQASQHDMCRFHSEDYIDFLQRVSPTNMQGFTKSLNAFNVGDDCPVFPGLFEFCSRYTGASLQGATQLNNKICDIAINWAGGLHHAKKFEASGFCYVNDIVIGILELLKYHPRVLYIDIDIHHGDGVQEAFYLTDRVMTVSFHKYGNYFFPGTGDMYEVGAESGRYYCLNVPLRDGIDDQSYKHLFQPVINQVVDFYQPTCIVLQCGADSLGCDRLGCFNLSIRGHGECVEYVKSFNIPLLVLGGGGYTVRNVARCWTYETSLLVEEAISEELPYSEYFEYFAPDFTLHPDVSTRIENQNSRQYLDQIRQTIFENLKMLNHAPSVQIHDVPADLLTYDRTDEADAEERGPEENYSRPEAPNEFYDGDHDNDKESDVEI
Efflux pump inh: blocks antifungal efflux pumps in multiplex yeast assay; 330,000 compounds, 0.44% hits; inhibition, % at 10 µM; S. cerevisiae Candida pump triplex, Nile Red efflux;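 active = plate passing quality check with inhibition over a set limit, or well fluorescence over plate mean plus 4 SD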;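 note: Nile Red retained in pooled yeast measured as flow cytometry median fluorescence; 0% = buffer negative control and 100% = Enniatin B positive control; higher means more Nile Red kept so more efflux inhibition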
IDE cell activ: IDE (human) activation, cell-based. HEK cells, FAbeta-B cleavage, fluorescence polarization; 0% vehicle, 100% cell-free pure enzyme wells. P14735. activation, % at 5.96 µM. 340,000 compounds, 0.073% hits;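 active = activation above the mean of all tested compounds plus 3 SD, set per screening campaign, cut at about 17% in these data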
Yeast cmpd fluor: counter-screen for efflux pump inhibitors: compound fluorescence. shares compounds with Efflux pump inh. S. cerevisiae AD/pABC3, flow cytometry. fluorescence ratio to DMSO, % at 10 µM. 1,700 compounds, 4% hits. AID 588517;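 active = fluorescence ratio to DMSO above its plate's cutoff, the plate mean ratio plus 5 SD, cut at about 210% in these data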;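 note: unstained yeast with no Nile Red so the signal is compound autofluorescence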
CaMdr1 efflux inh: inhibitors of Candida albicans Mdr1 efflux pump; 1,700 compounds, 1% hits; inhibition, % at 10 µM; S. cerevisiae AD/CaMDR1, Nile Red efflux, flow cytometry; shares compounds with Efflux pump inh; in the data active = inhibition above about 26%;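 note: 0% = DMSO vehicle and 100% = reference inhibitor; higher means more Nile Red retained so more efflux inhibition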
Cdr2 pump inh: inhibitors of Candida albicans Cdr2 efflux pump | shares compounds with Efflux pump inh | S. cerevisiae AD/CaCDR2, Nile Red retention, flow cytometry | Nile Red retention ratio vs DMSO, % at 10 µM | 1,700 compounds, 4% hits; in the data active = Nile Red retention ratio vs DMSO above about 190%;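 note: higher ratio means more blocking of Cdr2 efflux of the dye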
Cdr1 pump inh: inhibitors of Candida albicans Cdr1 efflux pump; AID 588522; shares compounds with Efflux pump inh; S. cerevisiae AD/CaCDR1, Nile Red efflux, flow cytometry; 1,700 compounds, 1% hits; inhibition, % at 10 µM;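 active = inhibition above the screen-wide mean plus twice its standard deviation, cut at about 32% in these data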
The depositor's hits bear a star; ? = inconclusive; nt = no result shown; + = active, no number.

SMILES	Tb MetRS inh	IDE cell inh	CR mimetic SO	HDAC3 inhib	Efflux pump inh	IDE cell activ	Yeast cmpd fluor	CaMdr1 efflux inh	Cdr2 pump inh	Cdr1 pump inh
O=C(Nn1cnnc1)c1cc(Br)ccc1Cl	-0.8	4.8	100.9	1.2	0.0	2.9	nt	nt	nt	nt
O=C(NC(=S)Nc1cccc2ncccc12)c1ccco1	-0.5	0.8	85.2	-5.9	0.1	0.5	nt	nt	nt	nt
COc1ccc(C[C@H]2CN3C(=NC[C@@H]3C)N2CCNC(=O)CCC2CCCCC2)cc1	-0.1	-0.7	100.2	-4.2	0.1	1.2	nt	nt	nt	nt
Cc1cc(C(=O)Nc2ccc(Cl)cc2)on1	-0.2	-0.6	114.8	2.1	0.0	2.6	nt	nt	nt	nt
CCOc1ccc(S(=O)(=O)N2CCCCCC2)cc1	-1.1	-2.3	101.7	-5.9	9.8*	9.3	107.9	-0.1	99.6	0.0
O=C1CCCN1CCCNc1ccc2nnc(CCC(=O)N3CCN(c4ccccc4)CC3)n2n1	0.9	1.7	99.2	-2.0	1.3*	-0.9	98.9	-0.1	89.9	0.0
COc1ccc(-n2nc(C(=O)NCC(=O)NCc3ccco3)c3ccccc3c2=O)cc1	-0.5	4.3	101.6	6.1	-0.1	3.7	nt	nt	nt	nt
C/C(Cl)=C\C[N+](C)(C)CC(=O)OCCc1ccccc1	-0.3	10.1	87.6	0.5	0.5*	nt	101.4	-0.2	95.6	-0.1
COC(=O)/C=C1\OCc2c(F)cccc21	-0.1	nt	nt	nt	nt	nt	nt	nt	nt	nt
COc1ccc(S(=O)(=O)N2CCOCC2)cc1NC(=O)COC(=O)CC1CC2CCC1C2 (stereo unspecified)	0.1	-1.1	109.8	3.1	0.8*	2.1	105.0	-0.2	90.9	0.2
COc1ccc(-c2cc(C(=O)NCCN3CCOCC3)c3ccccc3n2)cc1	-1.2	0.8	100.8	-21.3	-0.1	3.4	107.9	-0.2	106.0	0.0
CN(C)S(=O)(=O)c1ccc(C(=O)OC2CCOC2=O)cc1 (stereo unspecified)	0.8	1.2	108.0	3.1	1.5*	3.0	106.7	-0.4	108.3	-0.1
O=C(NNc1c2ccccc2nc2ccccc12)c1ccccc1O	0.6	-2.7	89.8	-4.7	-0.1	-0.4	nt	nt	nt	nt
CC1(C)Cc2c(sc(NC(=O)COc3ccc(Cl)cc3Cl)c2C(N)=O)C(C)(C)N1	-0.2	-0.1	105.9	nt	0.6*	6.5	102.2	-0.2	110.3	-0.1
COc1cc(/C=N/N2CCN(c3ccc(Cl)cc3)CC2)cc(OC)c1OC(C)=O	-0.3	10.0	86.8	-1.4	1.2*	-14.0	88.7	0.0	108.1	-0.4
Cn1cc(Br)c(C(=O)Nc2sc3c(c2C(N)=O)CCCC3)n1	0.0	6.0	93.2	-0.4	0.2	-0.8	nt	nt	nt	nt
CC(C)c1nc2sc(C(=O)O)c(N)c2c2c1CCCC2	0.3	1.3	110.7	4.0	0.2	-10.7	nt	nt	nt	nt
N#C/C(=C\c1ccco1)C(=O)Nc1cccc2ncccc12	-0.1	-2.3	82.3	3.5	0.0	4.4	94.8	-0.3	105.1	-0.1
Cc1cc(C)n2c(Br)c(CSc3nc4ccccc4s3)nc2n1	-0.6	5.0	103.2	0.5	8.0*	0.0	116.8	0.1	116.5	0.1
Cc1cccnc1NC(=O)c1csnn1	0.0	-4.1	96.9	1.3	-0.1	3.5	nt	nt	nt	nt
O=C(O)CCN1C(=O)/C(=C\c2ccc(-c3nc4ccccc4s3)o2)SC1=S	0.0	0.6	160.9	?	0.9*	-6.0	114.3	8.1	+	55.8*
COc1cc(/C=C/C(=O)NC(=O)c2ccccc2O)ccc1O	1.5	-4.5	96.1	-0.2	1.7	1.2	nt	nt	nt	nt
O=C(CO/N=C/c1cccc([N+](=O)[O-])c1)NC1CCCCC1	-0.7	-2.2	99.5	1.3	8.3*	-2.1	94.8	-0.2	111.6	-0.1
Cc1cc(F)ccc1S(=O)(=O)Nc1ccc(O)c(Sc2ncn[nH]2)c1	0.0	0.5	97.5	-1.7	0.0	0.7	104.5	-0.1	100.1	0.1
Cc1ccccc1S(=O)(=O)Nc1ncnc2scc(-c3ccccc3)c12	0.3	-4.4	95.2	3.7	11.4*	3.4	98.2	0.0	93.5	-0.1
SMILES	Tb MetRS inh	IDE cell inh	CR mimetic SO	HDAC3 inhib	Efflux pump inh	IDE cell activ	Yeast cmpd fluor	CaMdr1 efflux inh	Cdr2 pump inh	Cdr1 pump inh
COc1ccc(OC)c(S(=O)(=O)Nc2ccc(O)c(Sc3ncn[nH]3)c2)c1	-0.7	3.2	92.0	10.9	-0.4	3.0	96.1	-0.2	93.2	-0.1
O=C(N[C@@H](Cc1c[nH]c2ccccc12)C(=O)O)c1ccc(Cl)cc1	-0.9	5.3	107.5	2.7	0.1	4.8	nt	nt	nt	nt
O=C(COC(=O)c1ccc(S(=O)(=O)N2CCCCC2)cc1)NCc1ccco1	-0.3	1.5	104.9	0.0	1.6*	-0.3	103.1	-0.1	102.9	0.0
CCOc1cccc(N(C(=O)CCC(=O)Nc2cc(C)on2)C(C(=O)NC(C)(C)C)c2ccc(OC)cc2)c1 (stereo unspecified)	-0.3	1.9	108.3	6.4	0.5*	2.7	110.0	0.0	120.4	-0.1
Cc1cc(O)c(C(C)C)cc1C1(c2cc(C(C)C)c(O)cc2C)OC(=O)c2ccccc21	0.3	-2.1	99.0	1.3	1.2*	3.9	116.8	-0.1	109.4	0.0
O=S(=O)(Cc1ccccc1)N1CCN(Cc2ccc3c(c2)OCO3)CC1	-1.1	1.0	88.6	-6.7	1.1*	8.0	103.4	-0.3	93.0	-0.1
Cn1cc([N+](=O)[O-])c(C(=O)Nc2sc3c(c2C#N)CCC3)n1	-0.4	-5.6	108.8	2.3	0.1	-0.7	111.1	0.2	128.8	0.0
NS(=O)(=O)c1cccc(NC(=O)COC(=O)Cn2cnc3ccccc32)c1	-0.4	3.1	97.1	4.5	-0.1	13.3	nt	nt	nt	nt
Cc1ccc(CN2C(=O)C(Cc3ccccc3)Nc3ncnc(N4CCN(c5ccccc5)CC4)c32)cc1 (stereo unspecified)	-0.5	-6.2	99.2	7.7	1.1*	-3.0	95.5	-0.3	110.3	0.2
COC(=O)COc1ccc(S(=O)(=O)NC2CCCCCC2)cc1	-1.1	-4.6	99.8	0.0	0.0	5.4	nt	nt	nt	nt
Cc1ccc(CC(NC(=O)c2ccccc2)C(=O)NC(C)C(=O)O)cc1 (stereo unspecified)	0.3	11.1	114.2	-2.4	1.5*	5.0	98.2	-0.5	91.4	0.0
CC(C)C(O)(C#CCN1CCCCC1)C(C)C	0.4	-3.0	80.8	-9.9	13.8*	1.9	111.2	-0.3	106.3	0.0
